Tested on: Mus musculus
Assay: Percent protection against TNF-alpha induced leukopenia in mice at a dose of 50 mg/Kg
Assay type: functional
Summary of the method: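 Mice given compound intraperitoneally in 250 uL saline, then 60 min later […] LPS in saline, ip. Blood was taken 2 h after LPS by retro-orbital puncture into heparinized tubes. Nucleated cells were counted, with neutrophil content as the leukopenia read-out.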

`CCCn1c(=O)n(CCCC(=O)OCC)c(=O)c2nccnc21` showed a Protection of 60%.
